In ChEMBL document CHEMBL1157664, “Aminopyridinecarboxamide-based inhibitors: Structure-activity relationship” (Bioorg Med Chem, 2010):
The source made the active and inactive calls. The calls are words filed in the database; no cut-off is given here.

Experiments:
[1] = molecular target: T1, Inhibitor of nuclear factor kappa-B kinase subunit epsilon (Homo sapiens) (UniProt Q14164); test: Inhibition of IKKI
T1 sequence (whole entry): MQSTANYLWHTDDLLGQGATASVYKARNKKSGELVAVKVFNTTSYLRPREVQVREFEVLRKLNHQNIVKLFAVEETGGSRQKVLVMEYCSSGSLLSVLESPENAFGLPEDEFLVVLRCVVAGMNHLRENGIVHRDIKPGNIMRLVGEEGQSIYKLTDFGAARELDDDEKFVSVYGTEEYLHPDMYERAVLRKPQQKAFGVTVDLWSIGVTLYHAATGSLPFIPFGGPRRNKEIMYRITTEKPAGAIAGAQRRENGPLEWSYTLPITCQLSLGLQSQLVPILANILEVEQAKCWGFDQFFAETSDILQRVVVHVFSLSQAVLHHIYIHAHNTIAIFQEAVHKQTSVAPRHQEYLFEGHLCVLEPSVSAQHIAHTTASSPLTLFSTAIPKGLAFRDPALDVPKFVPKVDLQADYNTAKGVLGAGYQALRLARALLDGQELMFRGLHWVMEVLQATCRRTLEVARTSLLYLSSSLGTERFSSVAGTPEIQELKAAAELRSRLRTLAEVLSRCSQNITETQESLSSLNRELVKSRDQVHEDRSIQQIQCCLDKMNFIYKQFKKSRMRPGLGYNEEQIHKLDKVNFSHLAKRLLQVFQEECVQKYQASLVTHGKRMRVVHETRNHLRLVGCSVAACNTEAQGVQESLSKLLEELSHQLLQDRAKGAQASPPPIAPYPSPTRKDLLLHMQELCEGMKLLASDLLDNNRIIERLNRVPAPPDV

[2] = molecular target: T2, Inhibitor of nuclear factor kappa-B kinase subunit alpha (Homo sapiens, UniProt O15111); test: Inhibition of IKK1
T2 sequence (O15111 whole entry): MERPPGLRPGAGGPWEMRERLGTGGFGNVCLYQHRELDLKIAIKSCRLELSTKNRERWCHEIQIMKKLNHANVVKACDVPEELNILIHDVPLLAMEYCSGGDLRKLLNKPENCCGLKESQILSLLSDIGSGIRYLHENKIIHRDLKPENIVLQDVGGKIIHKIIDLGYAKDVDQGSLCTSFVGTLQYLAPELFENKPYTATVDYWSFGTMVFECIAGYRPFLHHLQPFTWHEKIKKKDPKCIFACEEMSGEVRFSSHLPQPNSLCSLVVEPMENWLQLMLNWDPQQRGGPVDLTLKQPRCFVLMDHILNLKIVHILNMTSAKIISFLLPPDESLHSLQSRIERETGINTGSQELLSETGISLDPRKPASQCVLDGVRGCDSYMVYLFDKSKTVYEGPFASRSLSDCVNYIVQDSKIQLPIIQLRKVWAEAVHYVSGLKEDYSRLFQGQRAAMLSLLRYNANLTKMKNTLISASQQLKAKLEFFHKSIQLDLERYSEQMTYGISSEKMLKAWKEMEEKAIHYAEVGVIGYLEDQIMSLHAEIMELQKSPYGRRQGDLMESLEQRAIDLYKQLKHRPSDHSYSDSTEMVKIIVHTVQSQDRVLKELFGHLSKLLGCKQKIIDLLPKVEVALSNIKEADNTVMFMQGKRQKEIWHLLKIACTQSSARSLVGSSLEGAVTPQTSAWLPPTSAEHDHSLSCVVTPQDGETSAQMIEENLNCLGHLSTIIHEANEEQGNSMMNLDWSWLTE

[3] = Antiinflammatory activity in human synovial fibroblasts assessed as inhibition of IL-1-beta-stimulated IL8 production treated 1 hr before IL1-beta challenge measured after 18 hrs by ELISA; format: functional
Summary of the method: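 Rheumatoid arthritis patient synovial fibroblasts seeded at 1.5 × 10^4 cells/well in DMEM + 15% FBS and left to attach overnight. Medium then changed to DMEM + 1% FBS. Cells pretreated 1 h with increasing compound concentrations (0.2% Me2SO final), then stimulated 18 h with 1 ng/mL IL-1β. Secreted IL-8 measured by ELISA against standard curves (4-parameter logistic). Cytotoxicity checked by Alamar Blue.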

[4] = molecular target: T3, Serine/threonine-protein kinase TBK1 (Homo sapiens) (UniProt Q9UHD2); test: Inhibition of TBK1
T3 sequence (whole entry): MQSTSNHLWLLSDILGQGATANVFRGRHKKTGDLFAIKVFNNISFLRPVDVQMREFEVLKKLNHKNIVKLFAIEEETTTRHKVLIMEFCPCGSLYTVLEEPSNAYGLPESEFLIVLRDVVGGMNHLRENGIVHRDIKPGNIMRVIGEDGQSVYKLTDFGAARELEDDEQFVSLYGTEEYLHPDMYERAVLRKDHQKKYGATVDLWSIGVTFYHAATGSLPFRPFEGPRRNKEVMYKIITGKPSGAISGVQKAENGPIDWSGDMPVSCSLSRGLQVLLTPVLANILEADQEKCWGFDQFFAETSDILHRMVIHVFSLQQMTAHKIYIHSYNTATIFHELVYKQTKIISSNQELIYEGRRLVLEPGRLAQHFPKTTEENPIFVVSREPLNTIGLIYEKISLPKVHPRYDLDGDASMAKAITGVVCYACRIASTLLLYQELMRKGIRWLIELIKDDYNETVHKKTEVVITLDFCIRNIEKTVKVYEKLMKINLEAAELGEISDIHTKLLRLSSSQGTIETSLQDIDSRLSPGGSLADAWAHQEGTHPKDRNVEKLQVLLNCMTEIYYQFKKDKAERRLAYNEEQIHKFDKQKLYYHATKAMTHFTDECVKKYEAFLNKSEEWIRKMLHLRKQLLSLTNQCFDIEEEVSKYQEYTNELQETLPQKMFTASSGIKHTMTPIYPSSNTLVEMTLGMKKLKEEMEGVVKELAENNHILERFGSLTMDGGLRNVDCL

[5] = molecular target: T4, Inhibitor of nuclear factor kappa-B kinase subunit beta (Homo sapiens, UniProt O14920); test: Inhibition of human recombinant IKK2-mediated transfer of [gamma33P]ATP to biotinylated IkappaBalpha after 30 mins by scintillation counting
T4 sequence (O14920 whole entry): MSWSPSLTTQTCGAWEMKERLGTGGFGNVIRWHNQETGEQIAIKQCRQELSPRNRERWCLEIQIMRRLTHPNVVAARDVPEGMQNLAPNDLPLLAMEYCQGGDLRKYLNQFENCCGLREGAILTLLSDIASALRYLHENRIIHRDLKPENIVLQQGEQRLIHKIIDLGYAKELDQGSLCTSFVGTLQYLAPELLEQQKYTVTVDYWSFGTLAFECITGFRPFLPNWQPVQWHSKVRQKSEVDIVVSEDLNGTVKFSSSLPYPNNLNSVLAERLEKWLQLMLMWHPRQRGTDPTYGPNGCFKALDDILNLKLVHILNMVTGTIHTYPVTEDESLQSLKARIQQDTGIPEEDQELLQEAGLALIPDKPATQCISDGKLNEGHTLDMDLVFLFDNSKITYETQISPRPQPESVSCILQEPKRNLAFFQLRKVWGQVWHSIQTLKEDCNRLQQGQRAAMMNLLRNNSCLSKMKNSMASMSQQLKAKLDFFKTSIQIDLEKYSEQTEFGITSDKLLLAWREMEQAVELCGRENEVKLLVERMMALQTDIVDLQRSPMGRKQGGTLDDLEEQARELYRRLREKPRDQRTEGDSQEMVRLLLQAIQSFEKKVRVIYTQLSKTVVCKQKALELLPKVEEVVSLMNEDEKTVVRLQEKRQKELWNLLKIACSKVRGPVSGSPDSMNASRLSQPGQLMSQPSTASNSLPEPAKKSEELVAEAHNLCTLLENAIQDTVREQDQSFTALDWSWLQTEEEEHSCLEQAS
Summary of the method: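 Recombinant human IKK-2 enzyme (46 nM/rxn, 200 ng/rxn). Substrate 5 µM biotinylated IκBα peptide (residues spanning Ser32/Ser36) with 1 µM ATP plus 0.1 µCi [γ-33P]ATP. Buffer 25 mM Hepes pH 7.6 with 1 mM DTT, 2 mM MgCl2, 2 mM MnCl2, 10 mM NaF. Incubated 30 min at 25 °C, stopped with AG1X8 resin in formate buffer pH 3. Supernatant ³³P read by scintillation counting.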

inhibition [1]: inactive | IC50 [2]: 14000 nM | inhibition [4]: inactive | IC50 [5]: 25 nM
SMILES: CN1CCN(c2cc(C(=O)Nc3ccc4c(c3)-c3c(c(C(N)=O)nn3-c3ccc(F)cc3)CC4)c(Cl)cn2)CC1
IC50 [3]: 940 nM
